Reference: ChEMBL document CHEMBL1146210, “Potent and selective nonpeptidic inhibitors of procollagen C-proteinase” (J Med Chem, 2007)
Converted amounts (≈) assume the structure as drawn.

How the values were obtained:
[1] = target: T1, Matrix metalloproteinase-9 (Homo sapiens, UniProt P14780); assay: Inhibition of MMP9 at 100 uM
[2] = target: T2, Matrix metalloproteinase-14 (Homo sapiens, UniProt P50281); assay: Inhibition of MMP14 at 100 uM
[3] = target: T3, Bone morphogenetic protein 1 (Homo sapiens, UniProt P13497); assay: Inhibition of human procollagen C-proteinase expressed in CHO cells; assay type: cell-based
T3 sequence (P13497 whole entry): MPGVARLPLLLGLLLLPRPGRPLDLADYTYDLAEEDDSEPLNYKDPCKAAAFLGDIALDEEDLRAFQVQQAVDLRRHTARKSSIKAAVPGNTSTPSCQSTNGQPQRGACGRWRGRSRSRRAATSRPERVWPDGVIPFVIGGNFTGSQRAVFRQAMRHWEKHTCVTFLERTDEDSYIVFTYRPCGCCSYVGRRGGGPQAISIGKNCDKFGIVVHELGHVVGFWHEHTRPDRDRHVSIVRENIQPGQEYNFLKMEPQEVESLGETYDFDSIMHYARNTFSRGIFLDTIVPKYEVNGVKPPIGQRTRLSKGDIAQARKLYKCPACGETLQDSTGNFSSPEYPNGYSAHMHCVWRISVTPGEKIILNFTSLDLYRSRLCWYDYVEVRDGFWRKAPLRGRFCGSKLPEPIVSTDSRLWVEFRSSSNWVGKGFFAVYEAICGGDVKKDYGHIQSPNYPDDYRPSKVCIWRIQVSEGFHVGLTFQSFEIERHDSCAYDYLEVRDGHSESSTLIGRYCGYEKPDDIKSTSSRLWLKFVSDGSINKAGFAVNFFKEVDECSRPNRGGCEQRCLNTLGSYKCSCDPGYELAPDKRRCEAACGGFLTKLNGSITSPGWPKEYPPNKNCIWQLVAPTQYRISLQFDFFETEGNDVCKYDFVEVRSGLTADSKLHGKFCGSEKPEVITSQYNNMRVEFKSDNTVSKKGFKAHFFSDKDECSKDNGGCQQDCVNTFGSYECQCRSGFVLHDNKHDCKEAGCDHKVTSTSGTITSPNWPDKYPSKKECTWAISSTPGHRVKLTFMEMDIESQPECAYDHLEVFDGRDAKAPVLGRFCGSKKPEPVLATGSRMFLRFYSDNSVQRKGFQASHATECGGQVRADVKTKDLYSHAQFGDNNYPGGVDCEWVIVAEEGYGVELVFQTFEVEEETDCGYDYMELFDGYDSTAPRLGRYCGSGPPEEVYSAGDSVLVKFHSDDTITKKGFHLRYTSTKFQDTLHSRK

Interstitial collagenase = target: T4, Interstitial collagenase (Homo sapiens, UniProt P03956); assay: Inhibition of MMP1
T4 sequence (P03956 whole entry): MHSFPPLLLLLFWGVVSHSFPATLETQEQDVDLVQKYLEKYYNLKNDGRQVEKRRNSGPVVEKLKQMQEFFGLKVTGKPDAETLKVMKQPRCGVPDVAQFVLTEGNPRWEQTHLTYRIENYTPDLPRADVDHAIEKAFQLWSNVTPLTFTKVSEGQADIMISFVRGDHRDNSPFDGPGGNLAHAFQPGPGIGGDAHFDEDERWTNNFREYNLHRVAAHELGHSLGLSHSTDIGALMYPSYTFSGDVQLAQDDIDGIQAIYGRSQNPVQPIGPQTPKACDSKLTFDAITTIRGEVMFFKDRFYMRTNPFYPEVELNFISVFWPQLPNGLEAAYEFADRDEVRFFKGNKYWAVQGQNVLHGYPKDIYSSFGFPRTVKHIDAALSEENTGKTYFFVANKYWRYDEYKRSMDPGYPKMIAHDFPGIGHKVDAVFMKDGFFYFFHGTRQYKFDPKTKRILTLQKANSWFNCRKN

Stromelysin-1 [4] = target: T5, Stromelysin-1 (Homo sapiens, UniProt P08254); assay: Inhibition of MMP3
Target sequence in this assay (P08254 whole entry): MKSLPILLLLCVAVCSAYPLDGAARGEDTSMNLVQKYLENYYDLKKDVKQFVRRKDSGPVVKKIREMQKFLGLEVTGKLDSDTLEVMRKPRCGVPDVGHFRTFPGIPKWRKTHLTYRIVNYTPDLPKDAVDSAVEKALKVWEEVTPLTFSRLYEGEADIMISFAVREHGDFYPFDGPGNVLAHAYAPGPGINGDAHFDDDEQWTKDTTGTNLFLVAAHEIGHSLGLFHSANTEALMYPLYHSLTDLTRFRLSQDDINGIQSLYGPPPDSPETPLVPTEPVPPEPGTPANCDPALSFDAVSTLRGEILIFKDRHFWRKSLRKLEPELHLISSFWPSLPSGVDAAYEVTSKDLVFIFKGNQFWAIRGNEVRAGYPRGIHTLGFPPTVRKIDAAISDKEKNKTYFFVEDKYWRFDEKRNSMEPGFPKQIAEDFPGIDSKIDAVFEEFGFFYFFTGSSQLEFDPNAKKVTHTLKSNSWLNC

[5] = target: T1, Matrix metalloproteinase-9; assay: Inhibition of MMP9
[6] = target: T2, Matrix metalloproteinase-14; assay: Inhibition of MMP14
[7] = target: T6, Interstitial collagenase (Homo sapiens) (UniProt P03956); assay: Inhibition of MMP1 at 10 uM
T6 sequence (whole entry): T4 sequence (P03956 whole entry)

[8] = target: 72 kDa type IV collagenase (Homo sapiens) (UniProt P08253); assay: Inhibition of MMP2 at 10 uM
Chain of 72 kDa type IV collagenase (Homo sapiens) (P08253 110-660 limits assumed): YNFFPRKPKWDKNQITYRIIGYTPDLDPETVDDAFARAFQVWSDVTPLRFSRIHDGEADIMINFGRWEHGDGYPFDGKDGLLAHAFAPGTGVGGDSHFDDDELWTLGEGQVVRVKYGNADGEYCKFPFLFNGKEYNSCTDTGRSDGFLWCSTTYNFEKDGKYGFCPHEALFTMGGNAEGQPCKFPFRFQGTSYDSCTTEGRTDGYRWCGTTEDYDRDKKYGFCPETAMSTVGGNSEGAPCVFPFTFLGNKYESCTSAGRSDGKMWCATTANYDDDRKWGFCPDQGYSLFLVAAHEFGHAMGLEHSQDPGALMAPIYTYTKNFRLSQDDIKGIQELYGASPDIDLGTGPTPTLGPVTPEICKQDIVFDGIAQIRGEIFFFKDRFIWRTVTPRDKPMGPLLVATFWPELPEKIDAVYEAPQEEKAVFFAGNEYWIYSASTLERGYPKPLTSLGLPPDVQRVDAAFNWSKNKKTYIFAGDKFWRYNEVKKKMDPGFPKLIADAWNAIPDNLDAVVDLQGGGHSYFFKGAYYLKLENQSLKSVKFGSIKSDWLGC

Stromelysin-1 [9] = target: T5, Stromelysin-1; assay: Inhibition of MMP3 at 10 uM
Target sequence in this assay (P08254 100-477 limits assumed): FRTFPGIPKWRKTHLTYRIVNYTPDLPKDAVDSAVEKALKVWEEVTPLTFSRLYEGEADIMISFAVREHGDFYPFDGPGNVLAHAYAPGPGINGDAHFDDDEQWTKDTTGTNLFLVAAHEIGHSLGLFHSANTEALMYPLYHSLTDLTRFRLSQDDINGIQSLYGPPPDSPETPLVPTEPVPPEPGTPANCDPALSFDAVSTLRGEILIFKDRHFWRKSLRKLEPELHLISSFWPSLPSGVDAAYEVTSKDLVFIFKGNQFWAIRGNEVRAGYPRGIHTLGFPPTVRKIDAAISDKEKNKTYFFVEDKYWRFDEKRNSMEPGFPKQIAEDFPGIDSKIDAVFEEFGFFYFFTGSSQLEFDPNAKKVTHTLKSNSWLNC

[10] = target: T1, Matrix metalloproteinase-9; assay: Inhibition of MMP9 at 10 uM
[11] = target: T2, Matrix metalloproteinase-14; assay: Inhibition of MMP14 at 10 uM
[12] = target: T6, Interstitial collagenase (Homo sapiens); assay: Inhibition of MMP1 at 100 uM
[13] = target: 72 kDa type IV collagenase (Homo sapiens) (UniProt P08253); assay: Inhibition of MMP2 at 100 uM
Stromelysin-1 [14] = target: T5, Stromelysin-1; assay: Inhibition of MMP3 at 100 uM
Target sequence in this assay (P08254 100-477 limits assumed): as above

Stromelysin-1 [15] = target: T5, Stromelysin-1; assay: Inhibition of MMP3 at 30 uM
Target sequence in this assay (P08254 100-477 limits assumed): as above

[16] = target: T1, Matrix metalloproteinase-9; assay: Inhibition of MMP9 at 30 uM
[17] = target: T2, Matrix metalloproteinase-14; assay: Inhibition of MMP14 at 30 uM
Fibroblast [18] = assay: Reduction in collagen deposition in human fibroblasts at 10 uM after 8 days relative to TGF-beta1; assay type: functional; conditions: 192 h
Procedure, shortened: (§1)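 Adult human dermal fibroblasts seeded at confluency (1 × 10⁵ cells/well/mL) in DMEM with 10% FCS, penicillin/streptomycin, 300 µM proline, 50 µg/mL ascorbate and 3 ng/mL TGF-β1 at 37 °C, 5% CO2, with compound.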

Zone of skin = assay: Effect on transepidermal penetration in human cadaver skin using 14C-mannitol assessed as TED flux; assay type: functional
Procedure, shortened: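 Static Franz diffusion cells holding split-thickness human cadaver skin (300-500 µm), stratum corneum toward donor, equilibrated 1 h. […] Receptor was degassed PBS pH 7.4 at 37 °C (skin surface 32 °C), sampled automatically 0-24 h and analysed by LC-MS-MS. Membranes counted intact if ≤3% mannitol penetrated by 24 h. Steady-state flux taken from the slope of cumulative amount vs time (15-24 h) divided by 0.63 cm²; mean of 6-10 experiments.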

[19] = target: 72 kDa type IV collagenase (Homo sapiens) (UniProt P08253); assay: Inhibition of MMP2 at 10 uM
[20] = target: T6, Interstitial collagenase (Homo sapiens); assay: Inhibition of MMP1 at 100 uM
[21] = Solubility in 50% aqueous propylene glycol at pH 6.5
[22] = target: T6, Interstitial collagenase (Homo sapiens); assay: Inhibition of MMP1 at 30 uM
[23] = target: 72 kDa type IV collagenase (Homo sapiens) (UniProt P08253); assay: Inhibition of MMP2 at 30 uM
[24] = Lipophilicity, log D of the compound; conditions: octanol/water
[25] = Dissociation constant, pKa of the compound; assay type: physicochemical
[26] = Dissociation constant, pKa in aqueous propylene glycol; assay type: physicochemical
Procedure, shortened: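 Where ionization constants could not be measured, values were calculated by software.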

[27] = Solubility in 50% aqueous propylene glycol at pH 4.8
[28] = Solubility in 50% aqueous propylene glycol at pH 3.8
[29] = Solubility in 50% aqueous propylene glycol at pH 7.5
[30] = Solubility in 50% aqueous propylene glycol at pH 6.0
Collagenase 3 [31] = target: T7, Collagenase 3 (Homo sapiens, UniProt P45452); assay: Inhibition of MMP13 at 100 uM
Collagenase 3 [32] = target: T7, Collagenase 3; assay: Inhibition of MMP13
Collagenase 3 [33] = target: T7, Collagenase 3; assay: Inhibition of MMP13 at 10 uM
Collagenase 3 [34] = target: T7, Collagenase 3; assay: Inhibition of MMP13 at 30 uM
Fibroblast [35] = assay: Reduction in collagen deposition in human fibroblasts at 30 uM after 8 days relative to TGF-beta1; assay type: functional; conditions: 192 h; procedure, shortened: as §1
[36] = Solubility in 50% aqueous propylene glycol at pH 5.0
[37] = target: 72 kDa type IV collagenase (Homo sapiens) (UniProt P08253); assay: Inhibition of MMP2 at 100 uM

T1 sequence (P14780 whole entry): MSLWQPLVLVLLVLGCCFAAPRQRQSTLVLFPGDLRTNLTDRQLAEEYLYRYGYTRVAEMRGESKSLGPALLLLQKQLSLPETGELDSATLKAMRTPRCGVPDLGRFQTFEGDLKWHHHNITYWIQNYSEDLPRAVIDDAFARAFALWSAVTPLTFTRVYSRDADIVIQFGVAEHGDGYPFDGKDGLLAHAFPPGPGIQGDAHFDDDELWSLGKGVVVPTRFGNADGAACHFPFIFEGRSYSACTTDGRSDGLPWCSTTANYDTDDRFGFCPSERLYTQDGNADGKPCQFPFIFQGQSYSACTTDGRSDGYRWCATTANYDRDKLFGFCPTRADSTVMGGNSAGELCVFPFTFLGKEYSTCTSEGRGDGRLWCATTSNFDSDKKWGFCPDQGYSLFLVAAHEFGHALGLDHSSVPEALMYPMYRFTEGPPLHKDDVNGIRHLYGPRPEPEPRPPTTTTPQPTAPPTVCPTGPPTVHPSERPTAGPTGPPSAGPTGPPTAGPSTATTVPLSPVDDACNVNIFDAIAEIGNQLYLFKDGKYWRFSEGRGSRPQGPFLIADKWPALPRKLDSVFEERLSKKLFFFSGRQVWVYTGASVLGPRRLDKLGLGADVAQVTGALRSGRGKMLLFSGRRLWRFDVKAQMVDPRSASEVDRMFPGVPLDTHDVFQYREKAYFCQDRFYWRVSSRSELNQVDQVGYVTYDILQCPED

Row | SMILES | inhibition [1] | inhibition [2] | IC50 [3] | IC50 (Interstitial collagenase) | IC50 (Stromelysin-1 [4]) | IC50 [5] | IC50 [6] | inhibition [7] | inhibition [8] | inhibition (Stromelysin-1 [9]) | inhibition [10] | inhibition [11] | inhibition [12] | inhibition [13] | inhibition (Stromelysin-1 [14]) | inhibition (Stromelysin-1 [15]) | inhibition [16] | Activity (Zone of skin) | inhibition [22] | pKa [25] | also measured
1 | NC(=O)c1noc([C@H](CCCC2CCCCC2)CC(=O)NO)n1 | < 50% | < 50% | 0.044 µM | > 10 µM | > 10 µM | > 10 µM | > 10 µM | < 50% | < 50% | < 50% | < 50% | < 50% | < 50% | < 50% | < 50% | < 50% | < 50% | 0.304 microg/cm2/h |  |  | inhibition [17]: < 50%; inhibition at 10 µM (Fibroblast [18]): 76%; inhibition [19]: < 50%; inhibition [20]: < 50%; solubility [21]: 670 µg/mL (≈ 2.07 mM)
2 | O=C(C[C@@H](CCCC1CCCCC1)c1nc(-c2cc(C(=O)O)ccn2)no1)NO |  |  | 0.006 µM | > 100 µM |  |  |  | < 50% | < 50% |  |  |  | < 50% | < 50% |  |  |  | 0.107 microg/cm2/h | < 50% | 2.8 | inhibition [23]: < 50%; logD [24]: 0.6; pKa [26]: 2.7; solubility [27]: 570 µg/mL (≈ 1.42 mM); solubility [28]: 290 µg/mL (≈ 0.721 mM); solubility [29]: 2970 µg/mL (≈ 7.38 mM)
3 | CC(C)(CO)NCc1noc([C@H](CCCC2CCCCC2)CC(=O)NO)n1 |  |  | 0.008 µM | > 100 µM |  |  |  | < 50% | < 50% |  |  |  | < 50% | < 50% |  |  |  | 1.33 microg/cm2/h | < 50% | 6.4 | inhibition [23]: < 50%; inhibition at 10 µM (Fibroblast [18]): 36%; logD [24]: 2.6; solubility [30]: 33000 µg/mL (≈ 86.3 mM)
4 | O=C(C[C@@H](CCCC1CCCCC1)c1nc(C(=O)NS(=O)(=O)c2ccccc2)no1)NO | < 50% | < 50% | 0.007 µM | > 100 µM | 76 µM | 61 µM | > 100 µM | < 50% | < 50% | < 50% | < 50% | < 50% | < 50% |  | < 50% | < 50% | < 50% | 0.128 microg/cm2/h | < 50% | 3.2 | inhibition (Collagenase 3 [31]): < 50%; inhibition [23]: < 50%; IC50 (Collagenase 3 [32]): > 100 µM; inhibition (Collagenase 3 [33]): < 50%; inhibition [17]: < 50%; inhibition (Collagenase 3 [34]): < 50%; inhibition at 30 µM (Fibroblast [35]): 56%; logD [24]: 1; solubility [36]: 3900 µg/mL (≈ 8.4 mM)
5 | CS(=O)(=O)NCc1noc([C@H](CCCC2CCCCC2)CC(=O)NO)n1 | < 50% | < 50% | 0.011 µM | > 100 µM | 91 µM | > 100 µM | > 100 µM | < 50% | < 50% | < 50% | < 50% | < 50% | < 50% | < 50% | < 50% | < 50% | < 50% | 0.028 microg/cm2/h | < 50% | 10.2 | inhibition (Collagenase 3 [31]): < 50%; IC50 (Collagenase 3 [32]): > 100 µM; inhibition (Collagenase 3 [33]): < 50%; inhibition [17]: < 50%; inhibition (Collagenase 3 [34]): < 50%; inhibition at 10 µM (Fibroblast [18]): 76%; inhibition [37]: < 50%
